Data from ChEMBL document CHEMBL2429794, “Tuning the antibacterial activity of amphiphilic neamine derivatives and comparison to paromamine homologues” (J Med Chem, 2013).
≈ marks a conversion by molar mass, not a printed value.

How the values were obtained:
Escherichia coli [1] = assay: Antibacterial activity against Escherichia coli L58058.1 expressing ANT2''-1A after 24 hrs by geometric microdilution method; format: functional
Escherichia coli [2] = assay: Antibacterial activity against Escherichia coli PAZ505H8101 expressing AAC6'-1B after 24 hrs by geometric microdilution method; format: functional
Klebsiella pneumoniae = assay: Antibacterial activity against Klebsiella pneumoniae ATCC 700603 after 24 hrs by geometric microdilution method; format: functional
Pseudomonas aeruginosa [3] = assay: Antibacterial activity against Pseudomonas aeruginosa PA22 (PT629) expressing MexXY after 24 hrs by geometric microdilution method; format: functional
Pseudomonas aeruginosa [4] = assay: Antibacterial activity against Pseudomonas aeruginosa F03 expressing AAC6'-2A after 24 hrs by geometric microdilution method; format: functional
Pseudomonas aeruginosa [5] = assay: Antibacterial activity against Pseudomonas aeruginosa ATCC 27853 after 24 hrs by geometric microdilution method; format: functional
Acinetobacter lwoffii [6] = assay: Antibacterial activity against Acinetobacter lwoffii AI.88-483 expressing APH3'-6A after 24 hrs by geometric microdilution method; format: functional
Acinetobacter lwoffii [7] = assay: Antibacterial activity against Acinetobacter lwoffii ATCC 17925 after 24 hrs by geometric microdilution method; format: functional; details: ATCC 17925, 24 h
Staphylococcus aureus [8] = assay: Antibacterial activity against vancomycin-resistant Staphylococcus aureus VRS2 after 24 hrs by geometric microdilution method; format: functional
Procedure, shortened: (§1)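 Broth cultures were incubated in plates at 37 °C, and growth was read as absorbance at 650 nm after 1, 4, 7 and 24 h. Ampicillin (16 mg/L) was the positive control and DMSO the negative control. Each MIC (μg/mL) is the average of at least three determinations.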

Staphylococcus aureus [9] = assay: Antibacterial activity against healthcare-acquired methicillin-resistant Staphylococcus aureus ATCC 33592 after 24 hrs by geometric microdilution method; format: functional; procedure, shortened: as §1
Staphylococcus aureus [10] = assay: Antibacterial activity against Staphylococcus aureus expressing aminoglycoside-[…] after 24 hrs by geometric microdilution method; format: functional; procedure, shortened: as §1
Staphylococcus aureus [11] = assay: Antibacterial activity against Staphylococcus aureus expressing aminoglycoside-3'-O-phosphoryltransferase after 24 hrs by geometric microdilution method; format: functional; procedure, shortened: as §1
Staphylococcus aureus [12] = assay: Antibacterial activity against Staphylococcus aureus expressing aminoglycoside-6'-N-acetyltransferase/2''-O-phosphoryltransferase after 24 hrs by geometric microdilution method; format: functional; procedure, shortened: as §1
Staphylococcus aureus [13] = assay: Antibacterial activity against 14- and 15-membered macrolide-resistant Staphylococcus aureus expressing MsrA efflux pump after 24 hrs by geometric microdilution method; format: functional; procedure, shortened: as §1
Staphylococcus aureus [14] = assay: Antibacterial activity against fluoroquinolone-resistant Staphylococcus aureus 1199B expressing NorA efflux pump after 24 hrs by geometric microdilution method; format: functional; procedure, shortened: as §1
Escherichia coli [15] = assay: microbe, parasite or virus in culture; details: ATCC 25922, 24 h
Staphylococcus aureus [16] = assay: microbe, parasite or virus in culture; details: ATCC 25923, 24 h

Compound	MIC (Escherichia coli [1]; L58058.1, 24 h) [µg/mL]	MIC (Escherichia coli [2]; PAZ505H8101, 24 h) [µg/mL]	MIC (Klebsiella pneumoniae; ATCC 700603, 24 h) [µg/mL]	MIC (Pseudomonas aeruginosa [3]) [µg/mL]	MIC (Pseudomonas aeruginosa [4]; F03, 24 h) [µg/mL]	MIC (Pseudomonas aeruginosa [5]; ATCC 27853, 24 h) [µg/mL]	MIC (Acinetobacter lwoffii [6]; AI.88-483, 24 h) [µg/mL]	MIC (Acinetobacter lwoffii [7]) [µg/mL]	MIC (Staphylococcus aureus [8]; VRS2, 24 h) [µg/mL]	MIC (Staphylococcus aureus [9]; ATCC 33592, 24 h) [µg/mL]	MIC (Staphylococcus aureus [10]) [µg/mL]	MIC (Staphylococcus aureus [11]) [µg/mL]	MIC (Staphylococcus aureus [12]) [µg/mL]	MIC (Staphylococcus aureus [13]) [µg/mL]	MIC (Staphylococcus aureus [14]) [µg/mL]	MIC (Escherichia coli [15]) [µg/mL]	MIC (Staphylococcus aureus [16]) [µg/mL]	also measured
NC[C@H]1O[C@H](O[C@H]2[C@H](O)[C@@H](O)[C@H](N)C[C@@H]2N)[C@H](N)[C@@H](O)[C@@H]1O [NEAMINE]	32 (≈ 99.3 µM)	> 128	32 (≈ 99.3 µM)	> 128	> 128	> 128	> 128	2 (≈ 6.2 µM)	≥ 128	> 128	> 128	> 128	16 (≈ 49.6 µM)	16 (≈ 49.6 µM)	32 (≈ 99.3 µM)	32 (≈ 99.3 µM)	32 (≈ 99.3 µM)	
NC[C@H]1O[C@H](O[C@H]2[C@H](O)[C@@H](O[C@H]3O[C@H](CO)[C@@H](O)[C@H](N)[C@H]3O)[C@H](N)C[C@@H]2N)[C@H](N)C[C@@H]1O [TOBRAMYCIN]	64 (≈ 137 µM)	32 (≈ 68.4 µM)	4 (≈ 8.56 µM)	1 (≈ 2.14 µM)	128 (≈ 274 µM)	0.5 (≈ 1.07 µM)	1 (≈ 2.14 µM)	0.5 (≈ 1.07 µM)								0.5 (≈ 1.07 µM)		
NC[C@@H]1O[C@H](O[C@H]2[C@@H](O)[C@H](O[C@@H]3[C@@H](O)[C@H](N)C[C@H](N)[C@H]3O[C@H]3O[C@H](CN)[C@@H](O)[C@H](O)[C@H]3N)O[C@@H]2CO)[C@H](N)[C@@H](O)[C@@H]1O [FRAMYCETIN]	1 (≈ 1.63 µM)	4 (≈ 6.51 µM)	16 (≈ 26 µM)	32 (≈ 52.1 µM)	128 (≈ 208 µM)	64 (≈ 104 µM)	> 128	0.5 (≈ 0.813 µM)	128 (≈ 208 µM)	> 128	32 (≈ 52.1 µM)	> 128	1 (≈ 1.63 µM)	2 (≈ 3.25 µM)	1 (≈ 1.63 µM)	2 (≈ 3.25 µM)	2 (≈ 3.25 µM)	
CCCCCCCCCCCCCCCCCCO[C@@H]1[C@@H](O)[C@H](O[C@H]2O[C@H](CN)[C@@H](O)[C@H](O)[C@H]2N)[C@@H](N)C[C@H]1N										> 128	> 256	> 256	> 256		> 256		> 128	
N[C@H]1[C@@H](O[C@H]2[C@H](O)[C@@H](OCc3ccc4ccccc4c3)[C@H](N)C[C@@H]2N)O[C@H](CO)[C@@H](OCc2ccc3ccccc3c2)[C@@H]1OCc1ccc2ccccc2c1	32 (≈ 43 µM)	16 (≈ 21.5 µM)	32 (≈ 43 µM)	32 (≈ 43 µM)	32 (≈ 43 µM)	32 (≈ 43 µM)	> 128	1 (≈ 1.34 µM)	128 (≈ 172 µM)	64 (≈ 86 µM)	8 (≈ 10.8 µM)	4 (≈ 5.38 µM)	16 (≈ 21.5 µM)	32 (≈ 43 µM)	16 (≈ 21.5 µM)	64 (≈ 86 µM)	2 (≈ 2.69 µM)	
CCCCO[C@@H]1[C@@H](N)[C@@H](O[C@H]2[C@H](O)[C@@H](OCCCC)[C@H](N)C[C@@H]2N)O[C@H](CN)[C@H]1O	> 128	> 128	> 128	> 128	> 128	> 128	> 128	64 (≈ 147 µM)	> 128	> 128	> 128	> 128	128 (≈ 295 µM)		> 128	> 128	> 128	
NCC[C@H](O)C(=O)N[C@@H]1C[C@H](N)[C@@H](O[C@H]2O[C@H](CN)[C@@H](O)[C@H](O)[C@H]2O)[C@H](O)[C@H]1O[C@H]1O[C@H](CO)[C@@H](O)[C@H](N)[C@H]1O [AMIKACIN]	2 (≈ 3.42 µM)	64 (≈ 109 µM)	0.5 (≈ 0.854 µM)	8 (≈ 13.7 µM)	4 (≈ 6.83 µM)	2 (≈ 3.42 µM)	> 128	0.5 (≈ 0.854 µM)								4 (≈ 6.83 µM)		
N[C@H]1[C@@H](O[C@H]2[C@H](O)[C@@H](OCc3cccc4ccccc34)[C@H](N)C[C@@H]2N)O[C@H](CO)[C@@H](O)[C@@H]1OCc1cccc2ccccc12	128 (≈ 212 µM)	64 (≈ 106 µM)	128 (≈ 212 µM)	> 128	128 (≈ 212 µM)	64 (≈ 106 µM)	> 128	128 (≈ 212 µM)		32 (≈ 53 µM)	32 (≈ 53 µM)	32 (≈ 53 µM)	64 (≈ 106 µM)	64 (≈ 106 µM)	64 (≈ 106 µM)	128 (≈ 212 µM)	32 (≈ 53 µM)	
NC[C@H]1O[C@H](O[C@H]2[C@H](O)[C@@H](OCCCc3ccc4ccccc4c3)[C@H](N)C[C@@H]2N)[C@H](N)[C@@H](OCCCc2ccc3ccccc3c2)[C@@H]1OCCCc1ccc2ccccc2c1	> 128	32 (≈ 38.7 µM)		128 (≈ 155 µM)	64 (≈ 77.4 µM)	128 (≈ 155 µM)			> 128	128 (≈ 155 µM)	128 (≈ 155 µM)	32 (≈ 38.7 µM)	64 (≈ 77.4 µM)	32 (≈ 38.7 µM)	> 128	128 (≈ 155 µM)	> 128	
NC[C@H]1O[C@H](O[C@H]2[C@H](O)[C@@H](OCCCCc3ccc4ccccc4c3)[C@H](N)C[C@@H]2N)[C@H](N)[C@@H](OCCCCc2ccc3ccccc3c2)[C@@H]1OCCCCc1ccc2ccccc2c1	> 128	128 (≈ 147 µM)		128 (≈ 147 µM)	128 (≈ 147 µM)	128 (≈ 147 µM)			> 128	> 128	128 (≈ 147 µM)	128 (≈ 147 µM)	128 (≈ 147 µM)	128 (≈ 147 µM)	> 128	128 (≈ 147 µM)	> 128	
N[C@H]1[C@@H](O[C@H]2[C@H](O)[C@@H](O)[C@H](N)C[C@@H]2N)O[C@H](CO)[C@@H](O)[C@@H]1O [PAROMAMINE]	> 128	> 128		> 128	> 128	> 128			> 128	> 128	> 128	> 128	> 128	> 128	> 128	> 128	32 (≈ 99 µM)	
CCCCCCCCCCCCCCCCCCO[C@@H]1[C@@H](N)[C@@H](O[C@H]2[C@H](O)[C@@H](O)[C@H](N)C[C@@H]2N)O[C@H](CN)[C@H]1O											> 128	> 128	> 128		> 128		> 128	
GENTAMICIN				4														MIC (Escherichia coli [1]): 64 µg/mL; MIC (Escherichia coli [2]): 1 µg/mL; MIC (Klebsiella pneumoniae): 8 µg/mL; MIC (Pseudomonas aeruginosa [4]): > 128 µg/mL; MIC (Pseudomonas aeruginosa [5]): 1 µg/mL; MIC (Acinetobacter lwoffii [6]): 4 µg/mL; MIC (Staphylococcus aureus [8]): 32 µg/mL; MIC (Staphylococcus aureus [9]): 1 µg/mL
NC[C@H]1O[C@H](O[C@H]2[C@H](O)[C@@H](OCc3ccccc3)[C@H](N)C[C@@H]2N)[C@H](N)[C@@H](OCc2ccccc2)[C@@H]1O											> 128	> 128	> 128		> 128		> 128	
CCCCO[C@@H]1[C@@H](N)[C@@H](O[C@H]2[C@H](O)[C@@H](OCCCC)[C@H](N)C[C@@H]2N)O[C@H](CN)[C@H]1OCCCC	> 128	> 128	> 128	> 128	> 128	> 128	> 128	> 128	> 128	> 128	> 128	> 128	> 128		> 128	> 128	> 128	
CCCCCCCCCCCCCCCCCCO[C@@H]1[C@@H](N)[C@@H](O[C@H]2[C@H](O)[C@@H](OCCCCCCCCCCCCCCCCCC)[C@H](N)C[C@@H]2N)O[C@H](CN)[C@H]1O	> 128	> 128		> 128	> 128	> 128			> 128	> 128	256 (≈ 309 µM)	128 (≈ 155 µM)	256 (≈ 309 µM)	> 128	> 128	> 128	> 128	
NC[C@H]1O[C@H](O[C@H]2[C@H](O)[C@@H](OCc3ccc4ccccc4n3)[C@H](N)C[C@@H]2N)[C@H](N)[C@@H](OCc2ccc3ccccc3n2)[C@@H]1OCc1ccc2ccccc2n1	> 128	> 128	> 128	> 128	> 128	> 128	> 128	128 (≈ 172 µM)	64 (≈ 85.8 µM)	64 (≈ 85.8 µM)	> 128	64 (≈ 85.8 µM)	128 (≈ 172 µM)		> 128	> 128	128 (≈ 172 µM)	
NC[C@H]1O[C@H](O[C@H]2[C@H](O)[C@@H](OCc3ccccc3)[C@H](N)C[C@@H]2N)[C@H](N)[C@@H](OCc2ccccc2)[C@@H]1OCc1ccccc1	> 128	> 128	> 128	> 128	> 128	> 128	> 128	> 128	64 (≈ 108 µM)	> 128	> 128	> 128	> 128		> 128	> 128	> 128	
